In ChEMBL document CHEMBL3853327 (J Med Chem, 2016):

Assays:
[1] = system: Human immunodeficiency virus 1; test: Potency index, ratio of ETV EC50 to compound EC50 for HIV1 3B harboring reverse transcriptase Y181C mutant infected in human MT4 cells; assay type: functional
[2] = Cytotoxicity against human mock-infected MT4 cells assessed as reduction in cell viability after 5 days by MTT assay; assay type: toxicity, cell-based
How it was run: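 Mock-infected MT-4 cells (6 × 10^5 cells/mL at seeding) with serial 5-fold compound dilutions in triplicate wells. Viability read by MTT after 5 days, absorbance at 540 and 690 nm, median OD of three wells. CC50 is the concentration reducing OD540 of mock-infected cells by 50%.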

[3] = MRT (0 to infinity) in Sprague-Dawley rat plasma at 16 mg/kg administered through oral gavage measured at 5 mins to 24 hrs post dosing by LC/MS analysis; assay type: ADME, organism-based
How it was run: (§1)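 Male Sprague-Dawley rats, ten randomly split into two groups (n = 5), single gavage dose of 8 or 16 mg·kg−1 in PEG 400/normal saline (70/30, V/V). Jugular sinus blood into heparinized tubes at 5 min to 24 h; plasma separated at 2200g for 8 min, stored −20 °C. Methanol precipitation with internal standard, LC-MS quantitation against plasma standard curves. Parameters reported as mean ± SD.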

[4] = AUMC (0 to infinity) in Sprague-Dawley rat plasma at 8 mg/kg administered through oral gavage measured at 5 mins to 24 hrs post dosing by LC/MS analysis; assay type: ADME, organism-based; conditions: in vivo; how it was run: as §1
[5] = Selectivity index, ratio of CC50 for human mock-infected MT4 cells to EC50 for HIV1 3B harboring reverse transcriptase L100I mutant infected in human MT4 cells; assay type: toxicity, cell-based; conditions: MT4 cells (mock-infected for CC50, HIV-1 infected for EC50)
How it was run: (§2)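 Selectivity index is CC50/EC50. CC50 is the concentration that reduces OD540 of mock-infected MT-4 cells by 50% in the 5-day MTT assay. EC50 is the 50% protection from virus-induced cytopathicity, measured in parallel on infected wells.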

[6] = Selectivity index, ratio of CC50 for human mock-infected MT4 cells to EC50 for HIV1 3B harboring reverse transcriptase Y188L mutant infected in human MT4 cells; assay type: toxicity, cell-based; conditions: MT4 cells (mock-infected for CC50, HIV-1 infected for EC50); how it was run: as §2
[7] = AUC (0 to infinity) in Sprague-Dawley rat plasma at 8 mg/kg administered through oral gavage measured at 5 mins to 24 hrs post dosing by LC/MS analysis; assay type: ADME, organism-based; set-up: dose 8 mg/kg, route oral, time infinity; conditions: in vivo; how it was run: as §1
[8] = Apparent half life in Sprague-Dawley rat plasma at 16 mg/kg administered through oral gavage measured at 5 mins to 24 hrs post dosing by LC/MS analysis; assay type: ADME, organism-based; conditions: in vivo; how it was run: as §1
[9] = Apparent half life in Sprague-Dawley rat plasma at 8 mg/kg administered through oral gavage measured at 5 mins to 24 hrs post dosing by LC/MS analysis; assay type: ADME, organism-based; conditions: in vivo; how it was run: as §1
[10] = MRT (0 to infinity) in Sprague-Dawley rat plasma at 8 mg/kg administered through oral gavage measured at 5 mins to 24 hrs post dosing by LC/MS analysis; assay type: ADME, organism-based; how it was run: as §1
[11] = system: Human immunodeficiency virus 1; test: Antiviral activity against wild type HIV1 3B harboring reverse transcriptase infected in human MT4 cells assessed as protection against virus induced cytotoxicity after 5 days by MTT assay; assay type: functional, cell-based; conditions: Human immunodeficiency virus 1, 3B, MT4, 120 h
How it was run: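 MTT cytopathicity assay in MT-4 cells (6 × 10^5 cells/mL). Compounds serially diluted 5-fold in triplicate wells, run in parallel on infected and mock-infected cells. Virus added at 100−300 CCID50 per well. Viability read spectrophotometrically at 540 and 690 nm after 5 days, using the median OD of three wells.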

[12] = AUMC (0 to t) in Sprague-Dawley rat plasma at 8 mg/kg administered through oral gavage measured at 5 mins to 24 hrs post dosing by LC/MS analysis; assay type: ADME, organism-based; conditions: in vivo; how it was run: as §1
[13] = system: Human immunodeficiency virus 1; test: Potency index, ratio of ETV EC50 to compound EC50 for wild type HIV1 3B harboring reverse transcriptase infected in human MT4 cells; assay type: functional
[14] = Selectivity index, ratio of CC50 for human mock-infected MT4 cells to EC50 for HIV1 3B harboring reverse transcriptase Y181C mutant infected in human MT4 cells; assay type: toxicity, cell-based; conditions: MT4 cells (mock-infected for CC50, HIV-1 infected for EC50); how it was run: as §2
[15] = Selectivity index, ratio of CC50 for human mock-infected MT4 cells to EC50 for HIV1 3B harboring reverse transcriptase E138K mutant infected in human MT4 cells; assay type: toxicity, cell-based; conditions: MT4 cells (mock-infected for CC50, HIV-1 infected for EC50); how it was run: as §2
[16] = Apparent clearance during terminal phase in Sprague-Dawley rat plasma at 8 mg/kg administered through oral gavage measured at 5 mins to 24 hrs post dosing by LC/MS analysis; assay type: ADME, organism-based; conditions: in vivo; how it was run: as §1
[17] = MRT (0 to t) in Sprague-Dawley rat plasma at 16 mg/kg administered through oral gavage measured at 5 mins to 24 hrs post dosing by LC/MS analysis; assay type: ADME, organism-based; how it was run: as §1
[18] = VRT (0 to t) in Sprague-Dawley rat plasma at 16 mg/kg administered through oral gavage measured at 5 mins to 24 hrs post dosing by LC/MS analysis; assay type: ADME, organism-based; conditions: in vivo; how it was run: as §1
[19] = system: Human immunodeficiency virus 1; test: Antiviral activity against HIV1 3B harboring reverse transcriptase L100I mutant infected in human MT4 cells assessed as protection against virus induced cytotoxicity after 5 days by MTT assay; assay type: functional, cell-based; conditions: Human immunodeficiency virus 1, 3B, MT4, 120 h
How it was run: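 MTT cytopathicity assay in MT-4 cells (6 × 10^5 cells/mL). Compounds serially diluted 5-fold in triplicate wells, run in parallel on infected and mock-infected cells. Virus added at 100−300 CCID50 per well. Viability read spectrophotometrically at 540 and 690 nm after 5 days, using the median OD of three wells. EC50 is the concentration giving 50% protection from viral cytopathogenicity.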

[20] = Selectivity index, ratio of CC50 for human mock-infected MT4 cells to EC50 for wild type HIV1 3B harboring reverse transcriptase infected in human MT4 cells; assay type: toxicity, cell-based; conditions: MT4 cells (mock-infected for CC50, HIV-1 infected for EC50); how it was run: as §2
Mus musculus = test: Acute toxicity in Kunming mouse assessed as increase in body weight at 2000 mg/kg, ig after 1 week; assay type: organism-based; conditions: in vivo, po, 168 h
How it was run: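 Kunming mice (18−22 g), fasted 12 h, then given a single intragastric dose suspended in PEG-400 (100 or 200 mg·mL−1 for 1000 or 2000 mg·kg−1). Six mice per dose group, half male and half female. Deaths and body-weight gain followed for 1 week.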

[21] = Tmax in Sprague-Dawley rat plasma at 16 mg/kg administered through oral gavage measured at 5 mins to 24 hrs post dosing by LC/MS analysis; assay type: ADME, organism-based; conditions: in vivo; how it was run: as §1
[22] = VRT (0 to t) in Sprague-Dawley rat plasma at 8 mg/kg administered through oral gavage measured at 5 mins to 24 hrs post dosing by LC/MS analysis; assay type: ADME, organism-based; conditions: in vivo; how it was run: as §1
[23] = VRT (0 to infinity) in Sprague-Dawley rat plasma at 8 mg/kg administered through oral gavage measured at 5 mins to 24 hrs post dosing by LC/MS analysis; assay type: ADME, organism-based; conditions: in vivo; how it was run: as §1
[24] = AUMC (0 to infinity) in Sprague-Dawley rat plasma at 16 mg/kg administered through oral gavage measured at 5 mins to 24 hrs post dosing by LC/MS analysis; assay type: ADME, organism-based; conditions: in vivo; how it was run: as §1
[25] = AUC (0 to infinity) in Sprague-Dawley rat plasma at 16 mg/kg administered through oral gavage measured at 5 mins to 24 hrs post dosing by LC/MS analysis; assay type: ADME, organism-based; set-up: dose 16 mg/kg, time infinity, route oral; conditions: in vivo; how it was run: as §1
[26] = target: Human immunodeficiency virus type 1 reverse transcriptase (Human immunodeficiency virus 1, UniProt Q72547, K103N/Y181C); test: Inhibition of recombinant HIV1 reverse transcriptase K103N/Y181C double mutant using DIG-dUTP/biotin-dUTP/dTTP assessed as suppression of biotin-dUTP incorporation after 1 hr by ELISA

## Cc1cc(C#N)cc(C)c1Oc1nc(NC2CCN(Cc3ccc(S(N)(=O)=O)cc3)CC2)nc2ccsc12
[1]
  Ratio EC50: 5
[2]
  CC50 at 120 h: > 228000 nM
[3]
  MRT inf: 4.16 h
[4]
  AUMC: 6474.1 ug/L.hr
[5]
  selectivity ratio: > 159000
[6]
  selectivity ratio: > 70000
[7]
  AUC: 1720.9 ng·h/mL
[8]
  t1/2(app): 3.6 h
[9]
  t1/2(app): 2.51 h
[10]
  MRT inf: 3.84 h
[11]
  EC50: 1.4 nM
[12]
  AUMCt: 5690.8 ug/L.hr
[13]
  Ratio EC50: 3
[14]
  selectivity ratio: > 78100
[15]
  selectivity ratio: > 75800
[16]
  CLz/F: 172 mL/min/kg
[17]
  MRT last: 3.25 h
[18]
  VRT(t): 9.29 hr2
[19]
  EC50: 3.4 nM
[20]
  selectivity ratio: > 159000
Mus musculus
  Activity: Non-Toxic
[21]
  Tmax: 0.8 h
[22]
  VRT(t): 7.78 hr2
[23]
  VRT: 13.31 hr2
[24]
  AUMC: 7215.795 ug/L.hr
[25]
  AUC: 1756.7 ng·h/mL
[26]
  IC50: 360 nM
